For three molecules, pD2 and Ratio results are on record in ChEMBL document CHEMBL1124885, “Resolution, absolute stereochemistry, and enantioselectivity of 2-methyl-4-phenyl-1,2,3,4-tetrahydroisoquinolin-4-ol” (1990).

For test [1], the species on record is Rattus norvegicus. Kind of test: Tested for potentiating activity on the responses of rat anococcygeus muscle to norepinephrine (NE)at a concentration of 10 E -7 M. It counts as functional, Muscle tissue. The gist of the method:
(§1)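 Isolated rat anococcygeus muscle. Concentration-response curves to norepinephrine (NE) were run with and without the test compound, and potentiation was judged from the shift at low NE concentrations. pD2 is the negative log of the molar NE concentration giving 50% of maximal response. Activity ratio is the antilog of the pD2 difference with versus without compound, with no compound set at 1.0. n is the number of experiments.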

A short description of test [2]: Activity ratio, difference between the pD2 values for NE obtained in the absence and presence at 10 E -7 M. It counts as functional. The gist of the method:
as §1

Test [3] in a line: Activity ratio, difference between the pD2 values for NE obtained in the absence and presence at 3 x 10 E -7 M. Format: functional. Put shortly:
as §1

The species named for test [4] is Rattus norvegicus. Briefly: Tested for potentiating activity on the responses of rat anococcygeus muscle to norepinephrine (NE)at a concentration of 0 (absence of potentiating compound). It counts as functional, Muscle tissue. The gist of the method:
as §1

For test [5], the species on record is Rattus norvegicus. Kind of test: Tested for potentiating activity on the responses of rat anococcygeus muscle to norepinephrine (NE)at a concentration of 3 x 10 E -6 M. It counts as functional, Muscle tissue. Put shortly: as §1
The species entered for test [6] is Rattus norvegicus. Kind of test: Tested for potentiating activity on the responses of rat anococcygeus muscle to norepinephrine (NE)at a concentration of 10 E -6 M. Format: functional, Muscle tissue. Put shortly:
as §1

The nature of test [7]: Activity ratio, difference between the pD2 values for NE obtained in the absence and presence at 0 (absence of potentiating compound). Format: functional. Put shortly: as §1
Test [8] can be described thus: Activity ratio, difference between the pD2 values for NE obtained in the absence and presence at 10 E -6 M. Format: functional. Put shortly:
as §1

Test [9] in a line: Activity ratio, difference between the pD2 values for NE obtained in the absence and presence at 3 x 10 E -6 M. It counts as functional. Put shortly:
as §1

The species entered for test [10] is Rattus norvegicus. Briefly: Tested for potentiating activity on the responses of rat anococcygeus muscle to norepinephrine (NE)at a concentration of 3 x 10 E -7 M. It counts as functional, Muscle tissue. The gist of the method: as §1
For test [11], the species on record is Rattus norvegicus. Kind of test: Tested for potentiating activity on the responses of rat anococcygeus muscle to norepinephrine (NE)at a concentration of 10e-6 M. It counts as functional, Muscle tissue. Put shortly:
as §1

For test [12], the species on record is Rattus norvegicus. Briefly: Tested for potentiating activity on the responses of rat anococcygeus muscle to norepinephrine (NE)at a concentration of 3 x 10e-6 M. It counts as functional, Muscle tissue. Put shortly:
as §1

Test [13] can be described thus: Activity ratio, difference between the pD2 values for NE obtained in the absence and presence at 10e-6 M. It counts as functional. Put shortly:
as §1

For test [14], the species on record is Rattus norvegicus. Briefly: Tested for potentiating activity on the responses of rat anococcygeus muscle to norepinephrine (NE)at a concentration of 3 x 10e -7 M. Format: functional, Muscle tissue. Put shortly:
as §1

The species entered for test [15] is Rattus norvegicus. Kind of test: Tested for potentiating activity on the responses of rat anococcygeus muscle to norepinephrine (NE)at a concentration of 10e-7 M. Format: functional, Muscle tissue. Put shortly: as §1
Test [16] is described as follows: Activity ratio, difference between the pD2 values for NE obtained in the absence and presence at 3 x 10e-7 M. Format: functional. The gist of the method: as §1
A short description of test [17]: Activity ratio, difference between the pD2 values for NE obtained in the absence and presence at 10e-7 M. Format: functional. Put shortly: as §1

Regarding `CN1Cc2ccccc2[C@](O)(c2ccccc2)C1`, the pD2 in the test filed under Rattus norvegicus [1] is recorded as 6.6; in the test listed under Rattus norvegicus [4], 6.23; in the test listed under Rattus norvegicus [5], 7.56; in the test listed under Rattus norvegicus [6], 7.28; in the test filed under Rattus norvegicus [10] it was 7.01. For the same molecule, the Ratio amounted to 2.3 in test [2]; 6 in test [3]; 1 in [7]; 11.2 in [8]; 21.4 in test [9].
With `CN1Cc2ccccc2C(O)(c2ccccc2)C1` (racemic), the pD2 stood at 7.18 in the test listed under Rattus norvegicus [11]; 6.25 in the test listed under Rattus norvegicus [4]; 7.5 in the test listed under Rattus norvegicus [12]; 6.73 in the test filed under Rattus norvegicus [14]; 6.42 in the test listed under Rattus norvegicus [15]. Besides, the Ratio in test [13] came out at 8.5; in test [7] it was 1; in [9] it was 17.8; in [16], 3; in [17], 1.5.
For the molecule `CN1Cc2ccccc2[C@@](O)(c2ccccc2)C1`, the Ratio in [3] worked out at 1; in test [7], 1; in test [8], 1; in test [9], 1.1. Also, the pD2 in the test filed under Rattus norvegicus [4] amounted to 6.23; in the test listed under Rattus norvegicus [5], 6.27; in the test filed under Rattus norvegicus [6], 6.23; in the test filed under Rattus norvegicus [10], 6.24.
